Laboratory results taken from ChEMBL document CHEMBL1156767, “Indol-3-ylcycloalkyl ketones: effects of N1 substituted indole side chain variations on CB(2) cannabinoid receptor activity” (J Med Chem, 2010).

What was measured:
[1] = target: T1, Cannabinoid receptor 2 (Rattus norvegicus) (UniProt Q9QZN9); assay: Agonist activity at rat CB2 receptor assessed as inhibition of forskolin-induced cAMP production by cell based assay relative to CP-55940; type: functional; design: concentration or dose not given beside the values
T1 sequence (whole entry): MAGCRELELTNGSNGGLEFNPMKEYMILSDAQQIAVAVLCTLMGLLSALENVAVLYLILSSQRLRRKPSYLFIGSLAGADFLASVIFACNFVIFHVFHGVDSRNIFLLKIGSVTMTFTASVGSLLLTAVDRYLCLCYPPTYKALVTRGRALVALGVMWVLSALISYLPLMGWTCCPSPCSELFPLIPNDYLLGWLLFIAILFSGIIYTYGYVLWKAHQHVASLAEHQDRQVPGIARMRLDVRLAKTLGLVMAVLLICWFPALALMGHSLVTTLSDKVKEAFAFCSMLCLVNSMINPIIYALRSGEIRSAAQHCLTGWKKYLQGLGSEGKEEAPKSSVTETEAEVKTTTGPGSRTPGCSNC
In short: (§1)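 Cyclase assay on cell suspensions (HitHunter cAMP kit): varying test ligand concentrations or CP-55,940 positive control incubated 20 min at 37 °C with a fixed forskolin concentration (lower for rat CB2 than for human CB2 and rat CB1) in D-PBS with 0.01% BSA. Lysis buffer was then added and luminescence read. Response is given as percent of the CP-55,940 response.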

Cannabinoid receptor 2 [2] = target: T2, Cannabinoid receptor 2 (Homo sapiens, UniProt P34972); assay: Agonist activity at human recombinant CB2 receptor expressed in HEK293 cells assessed as inhibition of forskolin-induced cAMP production; type: functional, cell-based
T2 sequence (P34972 whole entry): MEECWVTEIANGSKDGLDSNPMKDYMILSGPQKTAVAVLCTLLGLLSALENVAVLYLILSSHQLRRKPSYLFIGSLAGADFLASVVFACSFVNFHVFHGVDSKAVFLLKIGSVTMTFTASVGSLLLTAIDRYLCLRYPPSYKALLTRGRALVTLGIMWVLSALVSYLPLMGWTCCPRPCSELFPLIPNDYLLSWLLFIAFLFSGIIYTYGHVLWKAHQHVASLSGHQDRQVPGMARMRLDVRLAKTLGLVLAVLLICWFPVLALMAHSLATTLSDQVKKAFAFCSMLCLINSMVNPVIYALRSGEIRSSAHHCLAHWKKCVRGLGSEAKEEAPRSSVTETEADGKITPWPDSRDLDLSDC

Cannabinoid receptor 2 [3] = target: T2, Cannabinoid receptor 2; assay: Agonist activity at human recombinant CB2 receptor expressed in HEK293 cells assessed as inhibition of forskolin-induced cAMP production relative to CP-55940; type: functional, cell-based; design: scale not given: the % may be the effect or the level left; in short: as §1
Cannabinoid receptor 2 [4] = target: T3, Cannabinoid receptor 2 (Rattus norvegicus, UniProt Q9QZN9); assay: Agonist activity at rat CB2 receptor assessed as inhibition of forskolin-induced cAMP production by cell based assay; type: functional
T3 sequence (Q9QZN9 whole entry): T1 sequence (whole entry)

[5] = target: Cannabinoid receptor 1 (Rattus norvegicus) (UniProt P20272); assay: Agonist activity at rat CB1 receptor assessed as inhibition of forskolin-induced cAMP production by cell based assay relative to CP-55940; type: functional; design: scale not given: the % may be the effect or the level left; in short: as §1
Chain of Cannabinoid receptor 1 (Rattus norvegicus) (P20272 whole entry): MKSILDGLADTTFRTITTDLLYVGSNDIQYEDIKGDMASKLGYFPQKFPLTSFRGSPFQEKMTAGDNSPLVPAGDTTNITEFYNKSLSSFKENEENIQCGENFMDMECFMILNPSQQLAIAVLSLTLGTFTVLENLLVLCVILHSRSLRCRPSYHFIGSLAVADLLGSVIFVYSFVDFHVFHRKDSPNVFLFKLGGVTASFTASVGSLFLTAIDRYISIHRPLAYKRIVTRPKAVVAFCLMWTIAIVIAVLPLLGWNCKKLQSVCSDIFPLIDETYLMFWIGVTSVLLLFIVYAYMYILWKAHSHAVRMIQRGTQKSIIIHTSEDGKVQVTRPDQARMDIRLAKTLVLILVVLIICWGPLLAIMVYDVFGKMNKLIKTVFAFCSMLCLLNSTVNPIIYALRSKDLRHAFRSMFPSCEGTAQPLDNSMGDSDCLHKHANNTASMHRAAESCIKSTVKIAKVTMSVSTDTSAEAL

Cannabinoid receptor 1 [6] = target: Cannabinoid receptor 1 (Rattus norvegicus, UniProt P20272); assay: Agonist activity at rat CB1 receptor assessed as inhibition of forskolin-induced cAMP production by cell based assay; type: functional
Chain of Cannabinoid receptor 1 (Rattus norvegicus, UniProt P20272) (P20272 whole entry): as above

Cannabinoid receptor 2 [7] = target: T2, Cannabinoid receptor 2; assay: Agonist activity at human recombinant CB2 receptor expressed in HEK293 cells coexpressing Galphaq/o5 assessed as calcium mobilization by FLIPR assay; type: functional, cell-based
In short: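 HEK cells stably coexpressing human CB2 and chimeric Gαq/o5 were seeded at 75 000 cells/well the day before and loaded with no-wash calcium dye. Mean ± SEM, ≥3 experiments in duplicate.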

Cannabinoid receptor 2 [8] = target: T2, Cannabinoid receptor 2; assay: Displacement of [3H]CP-55940 from human recombinant CB2 receptor expressed in HEK293 cells; type: cell-based; settings: read-out: Ki
Cannabinoid receptor 2 [9] = target: T2, Cannabinoid receptor 2; assay: Agonist activity at human recombinant CB2 receptor expressed in HEK293 cells coexpressing Galphaq/o5 assessed as calcium mobilization by FLIPR assay relative to CP-55940; type: functional, cell-based
In short: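 HEK cells stably coexpressing human CB2 and chimeric Gαq/o5 were seeded at 75 000 cells/well the day before and loaded with no-wash calcium dye. […] Mean ± SEM, ≥3 experiments in duplicate.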

Cannabinoid receptor 1 [10] = target: T4, Cannabinoid receptor 1 (Homo sapiens, UniProt P21554); assay: Displacement of [3H]CP-55940 from human recombinant CB1 receptor expressed in CHO cells; type: cell-based
T4 sequence (P21554 whole entry): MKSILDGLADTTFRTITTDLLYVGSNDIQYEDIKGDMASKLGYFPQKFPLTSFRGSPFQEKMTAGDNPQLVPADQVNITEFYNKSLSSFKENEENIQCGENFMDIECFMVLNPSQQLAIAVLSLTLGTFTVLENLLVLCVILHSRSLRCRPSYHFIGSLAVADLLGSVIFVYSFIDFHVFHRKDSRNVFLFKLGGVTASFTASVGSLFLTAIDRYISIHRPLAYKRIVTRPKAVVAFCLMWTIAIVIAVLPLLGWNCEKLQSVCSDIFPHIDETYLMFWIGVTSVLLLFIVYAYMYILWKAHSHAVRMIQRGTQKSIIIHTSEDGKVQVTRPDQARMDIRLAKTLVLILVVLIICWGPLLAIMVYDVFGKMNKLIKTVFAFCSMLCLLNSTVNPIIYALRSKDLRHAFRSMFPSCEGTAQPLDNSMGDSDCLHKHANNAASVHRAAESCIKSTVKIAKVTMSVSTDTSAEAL

Homo sapiens = species on record: Homo sapiens; assay: Selectivity ratio of Ki for human recombinant CB1 receptor to Ki for human recombinant CB2 receptor
In short: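 Membranes were from HEK cells stably expressing human CB2 and CHO cells stably expressing human CB1. Competition was run against 0.5 nM [3H]CP-55,940 in 50 mM Tris-HCl pH 7.4, 2.5 mM EDTA, 5 mM MgCl2, 0.05% fatty-acid-free BSA, for 90 min at 30 °C, then filtered. Nonspecific binding was set with 10 μM unlabeled CP-55,940. Ki came from one-site fits. Mean ± SEM, ≥3 experiments in duplicate.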

Cannabinoid receptor 1 [11] = target: T4, Cannabinoid receptor 1; assay: Agonist activity at human recombinant CB1 receptor expressed in CHO cells assessed as inhibition of forskolin-induced cAMP production; type: functional, cell-based

Compound	Activity [1] [%]	EC50 (Cannabinoid receptor 2 [2]) [nM]	Activity (Cannabinoid receptor 2 [3]) [%]	EC50 (Cannabinoid receptor 2 [4]) [nM]	Activity [5] [%]	EC50 (Cannabinoid receptor 1 [6]) [nM]	EC50 (Cannabinoid receptor 2 [7]) [nM]	Ki (Cannabinoid receptor 2 [8]) [nM]	Activity (Cannabinoid receptor 2 [9]) [%]	Ki (Cannabinoid receptor 1 [10]; read-out: Ki) [nM]	Ratio Ki (Homo sapiens)	EC50 (Cannabinoid receptor 1 [11]) [nM]	Ki (Cannabinoid receptor 1 [10]; read-out: pKi (converted)) [nM]
CC1(C)C(C(=O)c2cn(CC3CCOCC3)c3ccccc23)C1(C)C	93	2.7	103	0.17	91								
CC1(C)C(C(=O)c2cn(CCN3CCOCC3)c3ccccc23)C1(C)C	70	0.52	78	1.6	97	248	16	4.6					
CCCCCn1cc(C(=O)C2C(C)(C)C2(C)C)c2ccccc21							29	1.8	93	150	83		
CC1(C)C(C(=O)c2cn(CCO)c3ccccc23)C1(C)C							440	56	85	> 10000	> 179		
CC1(C)C(C(=O)c2cn(CCc3ccsc3)c3ccccc23)C1(C)C							70	1.8	108	148	82		
CC1(C)C(C(=O)c2cn(CCN3CCCCCC3)c3ccccc23)C1(C)C							1020	26	49	790	30		
CC1(C)C(C(=O)c2cn(CCc3nsc(Cl)n3)c3ccccc23)C1(C)C							109	8.3	97	4200	506		
COC(=O)CCn1cc(C(=O)C2C(C)(C)C2(C)C)c2ccccc21							17	2.9	109	1830	631		
CC1(C(=O)c2cn(CC3CCOCC3)c3ccccc23)CC1(Cl)Cl (stereo not drawn)							782	181	32	3360	19		
O=C(c1cn(CC2CCOCC2)c2ccccc12)C1CCCC1							20	11	64	131	12		
O=C(c1cn(CCN2CCOCC2)c2ccccc12)[C@@H]1CC12CCCCC2							42	35	50	3060	87		
CN1CCCCC1Cn1cc(C(=O)C2C(C)(C)C2(C)C)c2ccccc21 (stereo not drawn)							628	0.48	48	5.5	11		
O=C(c1cn(CC2CCOCC2)c2ccccc12)[C@@H]1CC12CCCCC2							14	2.6	86	62	24		
O=C(c1cn(CCN2CCOCC2)c2ccccc12)C1CCCCC1							86	138	44	1630	12		
COCCCn1cc(C(=O)C2C(C)(C)C2(C)C)c2ccccc21							26	1.3	108	660	508		
COCCn1cc(C(=O)C2C(C)(C)C2(C)C)c2ccccc21							14	3.1	117	710	229		
CC1(C)C(C(=O)c2cn(CCN3CCOC3=O)c3ccccc23)C1(C)C	99	0.97	114	0.07			2	0.18	81	350	1940	3590	
CC1(C)C(C(=O)c2cn(CCn3cccc3)c3ccccc23)C1(C)C							54	1.8	97	310	172		
CC1(C)C(C(=O)c2cn(CCc3cccnc3)c3ccccc23)C1(C)C							62	20	78	> 10000	> 500		
O=C(c1cn(CC2CCOCC2)c2ccccc12)C12CC3CC(CC1C3)C2							7	2.1	93	73	35		
CC[C@H]1CC[C@H](C(=O)c2cn(CCN3CCOCC3)c3ccccc23)CC1							85	16	59	616	39		
Cc1c(C(=O)c2cccc3ccccc23)c2cccc3c2n1[C@H](CN1CCOCC1)CO3	46				108								
CC1(C)C(C(=O)c2cn(CCCC(F)(F)F)c3ccccc23)C1(C)C							6	0.09	104	15	167		
CSCCCCn1cc(C(=O)C2C(C)(C)C2(C)C)c2ccccc21							22	0.4	74	39	98		
CN(C)CCn1cc(C(=O)C2C(C)(C)C2(C)C)c2ccccc21							35	1.9	105	> 10000	> 5260		
CC1(C)C(C(=O)c2cn(CCCCO)c3ccccc23)C1(C)C	104	2.1	100	4.4	113	2080	8	2.2	105	> 5600	> 2500	1880	> 5620
CC1(C)C(C(=O)c2cn(CCN3CCCCC3)c3ccccc23)C1(C)C							56	2.3	93	556	242		
CC1(C)C(C(=O)c2cn(CCCO)c3ccccc23)C1(C)C							27	2.1	140	2200	1050		
